ChEMBL document CHEMBL4145611, “Discovery of Marinoquinolines as Potent and Fast-Acting Plasmodium falciparum Inhibitors with in Vivo Activity” (J Med Chem, 2018)
The source made the active and inactive calls. The rule behind the calls is not given here.

Key:
Plasmodium falciparum [1] = assay: Antiplasmodial activity against chloroquine-sensitive blood parasite forms of Plasmodium falciparum 3D7 infected in RBC by SYBR green assay; type: functional, organism-based; settings: 3D7, Erythrocyte
Method in brief: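 3D7 blood-stage cultures, sorbitol-synchronized twice beforehand, used at 5-10% parasitemia with >80% rings, diluted to 0.5% parasitemia and 2% hematocrit with graded compound (0.05% DMSO), triplicate; artesunate and chloroquine controls. SYBR green I lysis-buffer fluorescence at 485/535 nm; IC50 from curve fit relative to drug-free medium.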

HepG2 = assay: Cytotoxicity against human HepG2 cells assessed as reduction in cell viability after 24 hrs by MTT assay; type: cell-based; settings: HepG2, 24 h
Method in brief: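 HepG2 cells in RPMI-1640 with 10% heat-inactivated serum, seeded 5×10^3 per well, allowed to adhere 18 h at 37 °C, then exposed to compound (400–6.2 µM) for 24 h at 37 °C, 5% CO2. MTT (5 mg/mL) for 3 h, formazan dissolved in DMSO, absorbance 570 nm with 630 nm background; viability as percent of untreated control.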

[2] = Therapeutic index, ratio of EC50 for human HepG2 cells to IC50 for chloroquine-sensitive blood parasite forms of Plasmodium falciparum 3D7; type: toxicity; settings: read-out: TI
Plasmodium falciparum [3] = assay: Plasmodicidal activity against Plasmodium falciparum 3D7A infected in erythrocytes assessed as parasite survival at 10 times IC50 pre-incubated for 24 hrs followed by compound washout and measured after 24 hrs by […] incorporation assay (reference value: 100%); type: functional
Plasmodium falciparum [4] = assay: Plasmodicidal activity against Plasmodium falciparum 3D7A infected in erythrocytes assessed as parasite survival at 10 times IC50 pre-incubated for 48 hrs followed by compound washout and measured after 24 hrs by […] incorporation assay (reference value: 100%); type: functional
Plasmodium berghei [5] = assay: Antiplasmodial activity against Plasmodium berghei NK65 infected in Swiss mouse assessed as reduction in parasitemia at 50 mg/kg, po administered via gavage for 3 consecutive days post infection measured on day 9 post infection relative to control; type: functional; design: scale not given: the % may be the effect or the level left
Method in brief: (§1)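 P. berghei NK65 suppressive test: adult Swiss outbred mice (20±2 g) inoculated ip with 1×10^5 infected red cells, randomized to groups, dosed daily for three days by oral gavage or ip injection with test compound at 50 mg/kg in 3% (v/v) DMSO; CQ 20 mg/kg and vehicle groups in parallel. Giemsa-stained tail-blood smears on days 5, 7, 9; inhibition = [(C−T)/C]×100 versus untreated control.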

Plasmodium falciparum [6] = assay: Antiplasmodial activity against chloroquine-sensitive trophozoite form of Plasmodium falciparum 3D7 infected in RBC after 72 hrs by SYBR green assay; type: functional, organism-based; settings: 3D7, Erythrocyte
Method in brief: (§2)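 Sorbitol-synchronized 3D7 cultures of each stage (or asynchronous) diluted to 0.5% parasitemia, 2% hematocrit, exposed to graded compound concentrations (0.05% DMSO) for 72 h in triplicate. Read-out: lysis buffer (20 mM Tris pH 7.5, 5 mM EDTA, 0.008% saponin, 0.08% Triton X-100) with SYBR green I 1:20000, fluorescence 485/535 nm, uninfected erythrocytes as background; IC50 by curve fitting versus drug-free growth.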

Plasmodium falciparum [7] = assay: Antiplasmodial activity against chloroquine-sensitive schizont form of Plasmodium falciparum 3D7 infected in RBC after 72 hrs by SYBR green assay; type: functional, organism-based; settings: 3D7, Erythrocyte; method in brief: as §2
[8] = Metabolic stability in rat liver microsomes assessed as compound remaining at 4 uM after 30 mins in presence of NADPH by HPLC analysis; type: ADME, microsome; settings: read-out: Stability
Method in brief: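 Rat pooled liver microsomes (final 2 mg/mL protein) in 0.1 M phosphate buffer pH 7.4 with 30 mM MgCl2 and 10 mM NADPH; compounds at 4 µM final; verapamil 0.1 mM positive control. Reactions quenched with ice-cold acetonitrile at set times; parent remaining measured by LC-MS/MS; first-order depletion rate used to derive half-life.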

Plasmodium falciparum [9] = assay: Antiplasmodial activity against chloroquine-sensitive ring form of Plasmodium falciparum 3D7 infected in RBC after 72 hrs by SYBR green assay; type: functional, organism-based; settings: 3D7, Erythrocyte; method in brief: as §2
Plasmodium berghei [10] = assay: Antiplasmodial activity against Plasmodium berghei NK65 infected in Swiss mouse assessed as reduction in parasitemia at 50 mg/kg, po administered via gavage for 3 consecutive days post infection measured on day 5 post infection relative to control; type: functional; design: scale not given: the % may be the effect or the level left; method in brief: as §1
Plasmodium falciparum [11] = assay: Antiplasmodial activity against chloroquine-sensitive asynchronous form of Plasmodium falciparum 3D7 infected in RBC after 72 hrs by SYBR green assay; type: functional, organism-based; settings: 3D7, Erythrocyte; method in brief: as §2
Plasmodium falciparum [12] = assay: Antiplasmodial activity against early ring stage form of Plasmodium falciparum assessed as induction of alterations in parasite morphology at 10 times IC50 concentration after 8 to 16 hrs by microscopic analysis; type: functional, organism-based
Plasmodium berghei [13] = assay: Antiplasmodial activity against Plasmodium berghei NK65 infected in Swiss mouse assessed as reduction in parasitemia at 50 mg/kg, po administered via gavage for 3 consecutive days post infection measured on day 7 post infection relative to control; type: functional; design: scale not given: the % may be the effect or the level left; method in brief: as §1
Plasmodium berghei [14] = assay: Antiplasmodial activity against Plasmodium berghei NK65 infected in Swiss mouse assessed as mouse survival at 50 mg/kg, po administered for 3 consecutive days post infection measured on day 9 post infection (reference value: 19 +/- 5 days); type: functional

SMILES	IC50 (Plasmodium falciparum [1]; read-out: IC50) [µM]	EC50 (HepG2) [µM]	selectivity ratio [2]	other results
Cc1nc2ccccc2c2cc[nH]c12 [MARINOQUINOLINE A]	> 10	–	–	–
COc1cc(OC)cc(-c2nc3cc(OC)ccc3c3cc[nH]c23)c1	1	> 250	> 250	IC50 (Plasmodium falciparum [1]; read-out: pIC50 (converted)): 1 µM
Brc1ccc2c(-c3nc4ccccc4c4cc[nH]c34)c[nH]c2c1	6.2	42	7	–
COc1ccc2c(c1)nc(-c1ccccc1)c1[nH]cc(Br)c12	2.1	111	53	–
CN(C)c1ccc(-c2nc3ccccc3c3cc[nH]c23)cc1	5.8	> 600	> 104	–
c1ccc(-c2nc3ccccc3c3cc[nH]c23)cc1	9.9	> 750	> 75	–
COc1cc(-c2nc3ccccc3c3cc[nH]c23)cc(OC)c1OC	9.2	99	11	–
Brc1ccc2[nH]cc(-c3nc4ccccc4c4cc[nH]c34)c2c1	12.3	93	8	IC50 (Plasmodium falciparum [1]; read-out: pIC50 (converted)): 12.3 µM
c1ccc2[nH]c(-c3nc4ccccc4c4cc[nH]c34)cc2c1	4.8	746	155	–
c1ccc(Cc2nc3ccccc3c3cc[nH]c23)cc1 [MARINOQUINOLINE C]	> 10	–	–	–
Clc1ccc(-c2nc3ccccc3c3cc[nH]c23)cc1	10.5	> 250	> 24	–
COc1ccc2c(c1)nc(-c1ccc(NC(C)=O)cc1)c1[nH]ccc12	> 10	–	–	IC50 (Plasmodium falciparum [1]; read-out: pIC50 (converted)): > 10 µM
COc1ccc(-c2nc3ccccc3c3cc[nH]c23)cc1	6.7	> 250	> 37	–
COc1ccc2c(c1)nc(-c1ccc(N(C)C)cc1)c1[nH]ccc12	0.4	20	50	–
CCc1nc2cc(OC)ccc2c2cc[nH]c12	> 10	–	–	–
O=C1C(O)=C([C@H]2CC[C@H](c3ccc(Cl)cc3)CC2)C(=O)c2ccccc21 [ATOVAQUONE]	–	–	–	Survival (Plasmodium falciparum [3]): 68%; Survival (Plasmodium falciparum [4]): 40%
Brc1c[nH]c2c(-c3c[nH]c4ccccc34)nc3ccccc3c12	> 10	–	–	–
CCc1nc2ccccc2c2cc[nH]c12	7.3	151	21	–
Nc1ccc(-c2nc3ccccc3c3cc[nH]c23)cc1	7.7	41	5	–
C[C@H]1[C@H](OC(=O)CCC(=O)O)O[C@@H]2O[C@@]3(C)CC[C@H]4[C@H](C)CC[C@@H]1[C@@]24OO3 [ARTESUNATE]	–	–	–	Survival (Plasmodium falciparum [3]): 14%; Survival (Plasmodium falciparum [4]): 5%

SMILES	IC50 (Plasmodium falciparum [1]; read-out: IC50) [µM]	EC50 (HepG2) [µM]	selectivity ratio [2]	other results
Brc1ccc(-c2nc3ccccc3c3cc[nH]c23)cc1	> 10	–	–	–
COc1ccc2c(c1)nc(C)c1[nH]ccc12	10.5	> 750	> 71	–
COc1ccc2c(c1)nc(-c1ccc(N)cc1)c1[nH]ccc12	1.3	> 750	> 576	–
COc1ccc2c(c1)nc(-c1ccc(C(=O)O)cc1)c1[nH]ccc12	> 10	–	–	–
COC(=O)c1ccc(-c2nc3cc(OC)ccc3c3cc[nH]c23)cc1	1.3	> 250	> 192	–
COc1ccc2c(c1)nc(-c1ccccc1)c1[nH]ccc12	2.4	60	25	–
COc1ccc2c(c1)nc(-c1ccc([N+](=O)[O-])cc1)c1[nH]ccc12	1.9	144	76	–
c1ccc2c(c1)nc(-c1c[nH]c3ccccc13)c1[nH]ccc12 [MARINOQUINOLINE E]	10.4	> 750	> 72	–
O=[N+]([O-])c1ccc(-c2nc3ccccc3c3cc[nH]c23)cc1	> 10	–	–	–
COc1ccc2c(c1)nc(C)c1[nH]cc(Br)c12	5.4	> 250	> 46	–
COc1ccc2c(c1)nc(-c1c[nH]c3ccccc13)c1[nH]ccc12	0.061	20	328	IC50 (Plasmodium falciparum [1]; read-out: pIC50 (converted)): 0.0617 µM
O=C(O)c1ccc(-c2nc3ccccc3c3cc[nH]c23)cc1	12.1	82	7	–
COC(=O)c1ccc(-c2nc3ccccc3c3cc[nH]c23)cc1	4	> 250	> 63	IC50 (Plasmodium falciparum [1]; read-out: pIC50 (converted)): 3.98 µM
Brc1ccc2c(c1)nc(-c1c[nH]c3ccccc13)c1[nH]ccc12	7.9	> 250	> 32	–
COc1ccc2c(c1)nc(Cc1ccccc1)c1[nH]ccc12	14.3	478	33	–
CC(C)Cc1nc2ccccc2c2cc[nH]c12	4.1	> 250	> 61	–
COc1cc(OC)cc(-c2nc3ccccc3c3cc[nH]c23)c1	4.9	> 250	> 51	–
COc1ccc2c(c1)nc(CC(C)C)c1[nH]ccc12	0.5	35	> 70	Activity (Plasmodium berghei [5]): 0%; IC50 (Plasmodium falciparum [6]): 0.42 µM; IC50 (Plasmodium falciparum [7]): 0.4 µM; remaining at 0.5 h, 4 µM [8]: 24%; IC50 (Plasmodium falciparum [9]): 0.5 µM; Activity (Plasmodium berghei [10]): 0%; IC50 (Plasmodium falciparum [11]): 0.42 µM; Activity (Plasmodium falciparum [12]): Active; Activity (Plasmodium berghei [13]): 0%; Survival (Plasmodium berghei [14]): 23 days
CCc1nc(N)nc(N)c1-c1ccc(Cl)cc1 [PYRIMETHAMINE]	–	–	–	Survival (Plasmodium falciparum [3]): 55%; Survival (Plasmodium falciparum [4]): 11%
